Data published in ChEMBL document CHEMBL4715728, “New bifunctional antioxidant/σ1 agonist ligands: Preliminary chemico-physical and biological evaluation” (Bioorg Med Chem, 2016).
Blank lines part the entries; values can stand above or below the molecule they belong to. Activity calls are given as the source filed them. The rule behind the calls is not given here.

How the values were obtained:
[1] = Antioxidant activity in Sprague-Dawley rat Cerebral cortex neuron assessed as total oxidative stress level by measuring H2O2 equivalents at 100 uM after 24 hrs (reference value: 2.3 +/- 0.3 umol/L); assay type: functional
In short: (§1)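 Primary cerebral cortex neurons from rat fetuses, grown on poly-D-lysine in neurobasal medium with fetal calf serum (5% CO2, 37 °C), tested after 8 days in culture. Compounds in DMSO (0.5%) or sterile water were added and incubated 24 h at 37 °C. Cells were washed in ice-cold PBS and homogenized in 0.9% saline. Intracellular TAC (Trolox equiv.) and TOS (H2O2 equiv.) were read by kit. Ascorbic acid 10 µM (TAC) and H2O2 25 µM (TOS) served as positive controls. Four independent experiments.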

[2] = Antioxidant activity in Sprague-Dawley rat Cerebral cortex neuron assessed as total antioxidant capacity by measuring trolox equivalents at 0.1 uM after 24 hrs; assay type: functional; in short: as §1
[3] = Cytotoxicity against Sprague-Dawley rat Cerebral cortex neuron assessed as LDH activity at 0.1 uM incubated for 24 hrs by LDH assay (reference value: […]); assay type: tissue-based
In short: (§2)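 Primary fetal rat cortical neurons, matured 8 days on poly-D-lysine, exposed 24 h at 37 °C to compound (0.1–100 µM; DMSO 0.5% or water vehicle). LDH released into 100 µl culture medium was measured by kit as the rate of NAD+ reduction (absorbance increase at 490 nm). Positive control was mitomycin C. Four independent experiments.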

[4] = Antioxidant activity in Sprague-Dawley rat Cerebral cortex neuron assessed as total oxidative stress level by measuring H2O2 equivalents at 10 uM after 24 hrs (reference value: 2.3 +/- 0.3 umol/L); assay type: functional; in short: as §1
[5] = Cytotoxicity against Sprague-Dawley rat Cerebral cortex neuron assessed as LDH activity at 100 uM incubated for 24 hrs by LDH assay (reference value: […]); assay type: tissue-based; in short: as §2
[6] = Cytotoxicity against Sprague-Dawley rat Cerebral cortex neuron assessed as cell viability at 1 uM incubated for 24 hrs by MTT assay relative to control; assay type: tissue-based; details: cerebral cortex neurons, read-out: Activity
In short: (§3)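 Primary fetal rat cortical neurons, matured 8 days, treated 24 h at 37 °C with compound (0.1–100 µM; 0.5% DMSO or water vehicle). MTT 0.7 mg/ml was then added for 30 min at 37 °C, and formazan was extracted with isopropanol/formic acid (95:5) and read at 560 nm. Untreated control was set as 100% viability. Four independent experiments.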

[7] = Antioxidant activity in Sprague-Dawley rat Cerebral cortex neuron assessed as total antioxidant capacity by measuring trolox equivalents at 10 uM after 24 hrs; assay type: functional; in short: as §1
[8] = Cytotoxicity against Sprague-Dawley rat Cerebral cortex neuron assessed as cell viability at 100 uM incubated for 24 hrs by MTT assay relative to control; assay type: tissue-based; details: cerebral cortex neurons, read-out: Activity; in short: as §3
[9] = Antioxidant activity in Sprague-Dawley rat Cerebral cortex neuron assessed as total antioxidant capacity by measuring trolox equivalents at 1 uM after 24 hrs; assay type: functional; in short: as §1
[10] = Cytotoxicity against Sprague-Dawley rat Cerebral cortex neuron assessed as LDH activity at 25 uM incubated for 24 hrs by LDH assay (reference value: […]); assay type: tissue-based; in short: as §2
[11] = Antioxidant activity in Sprague-Dawley rat Cerebral cortex neuron assessed as total antioxidant capacity by measuring trolox equivalents at 50 uM after 24 hrs; assay type: functional; in short: as §1
[12] = Antioxidant activity in Sprague-Dawley rat Cerebral cortex neuron assessed as total antioxidant capacity by measuring trolox equivalents at 25 uM after 24 hrs; assay type: functional; in short: as §1
[13] = Antioxidant activity in Sprague-Dawley rat Cerebral cortex neuron assessed as total oxidative stress level by measuring H2O2 equivalents at 50 uM after 24 hrs (reference value: 2.3 +/- 0.3 umol/L); assay type: functional; in short: as §1
[14] = Antioxidant activity in Sprague-Dawley rat Cerebral cortex neuron assessed as total antioxidant capacity by measuring trolox equivalents at 100 uM after 24 hrs; assay type: functional; in short: as §1
[15] = Cytotoxicity against Sprague-Dawley rat Cerebral cortex neuron assessed as LDH activity at 10 uM incubated for 24 hrs by LDH assay; assay type: tissue-based; in short: as §2
[16] = Cytotoxicity against Sprague-Dawley rat Cerebral cortex neuron assessed as cell viability at 10 uM incubated for 24 hrs by MTT assay relative to control; assay type: tissue-based; details: cerebral cortex neurons, read-out: Activity; in short: as §3
[17] = Cytotoxicity against Sprague-Dawley rat Cerebral cortex neuron assessed as LDH activity at 1 uM incubated for 24 hrs by LDH assay (reference value: […]); assay type: tissue-based; in short: as §2
[18] = Cytotoxicity against Sprague-Dawley rat Cerebral cortex neuron assessed as cell viability at 25 uM incubated for 24 hrs by MTT assay relative to control; assay type: tissue-based; details: cerebral cortex neurons, read-out: Activity; in short: as §3
[19] = Cytotoxicity against rat Sprague-Dawley Cerebral cortex neuron assessed as cell viability at 50 uM incubated for 24 hrs by MTT assay relative to control; assay type: tissue-based; details: cerebral cortex neurons, read-out: Activity; in short: as §3
[20] = Antioxidant activity in Sprague-Dawley rat Cerebral cortex neuron assessed as total oxidative stress level by measuring H2O2 equivalents at 1 uM after 24 hrs (reference value: 2.3 +/- 0.3 umol/L); assay type: functional; in short: as §1
[21] = Cytotoxicity against Sprague-Dawley rat Cerebral cortex neuron assessed as cell viability at 0.1 uM incubated for 24 hrs by MTT assay relative to control; assay type: tissue-based; details: cerebral cortex neurons, read-out: Activity; in short: as §3
[22] = Cytotoxicity against Sprague-Dawley rat Cerebral cortex neuron assessed as LDH activity at 50 uM incubated for 24 hrs by LDH assay (reference value: […]); assay type: tissue-based; in short: as §2
[23] = Antioxidant activity in Sprague-Dawley rat Cerebral cortex neuron assessed as total oxidative stress level by measuring H2O2 equivalents at 25 uM after 24 hrs (reference value: 2.3 +/- 0.3 umol/L); assay type: functional; in short: as §1
[24] = Antioxidant activity in Sprague-Dawley rat Cerebral cortex neuron assessed as total oxidative stress level by measuring H2O2 equivalents at 0.1 uM after 24 hrs (reference value: 2.3 +/- 0.3 umol/L); assay type: functional; in short: as §1
[25] = molecular target: Sigma non-opioid intracellular receptor 1 (Cavia porcellus, UniProt Q60492); assay: Displacement of [3H]-(+)-pentazocine from sigma1 receptor in guinea pig brain membrane incubated for 150 mins by liquid scintillation counting method; assay type: cell membranes
Chain of Sigma non-opioid intracellular receptor 1 (Q60492 whole entry): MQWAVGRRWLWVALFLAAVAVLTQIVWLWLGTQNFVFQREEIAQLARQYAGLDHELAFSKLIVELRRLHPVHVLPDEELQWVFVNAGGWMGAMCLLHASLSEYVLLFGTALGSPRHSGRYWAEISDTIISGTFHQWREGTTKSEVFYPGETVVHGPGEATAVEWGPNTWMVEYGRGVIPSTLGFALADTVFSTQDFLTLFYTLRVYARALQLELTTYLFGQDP
In short: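 Guinea pig brain membranes (500 µg protein) in 50 mM Tris-HCl pH 7.4 with 3 nM [3H]-(+)-pentazocine. […] Incubated 150 min at 37 °C, then filtered on PEI-soaked GF/B filters and counted by scintillation. Ki obtained by EBDA/LIGAND; three determinations.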

[26] = species on record: Cavia porcellus; assay: Selectivity ratio of Ki for displacement of [3H]-DTG from sigma2 receptor in guinea pig brain membrane to Ki for displacement of [3H]-(+)-pentazocine from sigma1 receptor in guinea pig brain membrane; assay type: cell membranes
[27] = Displacement of [3H]-DTG from Sigma 2 receptor in guinea pig brain membrane incubated for 120 mins in presence of sigma1 blocker (+)-SKF-10047 by liquid scintillation counting method; assay type: cell membranes, Cavia porcellus
[28] = test system: Mus musculus; assay: In vivo agonist activity at sigma 1 receptor in Swiss […] mouse assessed as modulation of morphine-induced analgesic effect by measuring tail flick latency at 1 mg/kg, ip measured after 90 mins by radiant heat tail-flick method; assay type: functional, organism-based
[29] = test system: Mus musculus; assay: In vivo agonist activity at sigma 1 receptor in Swiss […] mouse assessed as modulation of morphine-induced analgesic effect by measuring tail flick latency at 1 mg/kg, ip preincubated for 45 mins followed by morphine treatment after 90 mins by radiant heat tail-flick method; assay type: functional, organism-based; details: time 135.0 min

SMILES: O=C(O)CCCC[C@@H]1CCSS1 [THIOCTIC ACID]
- Activity [1]: 0.5 µmol/L
- TAC [2]: 10.7 mmol/L
- Activity [3]: 0.27 mU/ml
- Activity [4]: 0.4 µmol/L
- Activity [5]: 0.29 mU/ml
- viability at 24 h, 1 µM [6]: 97.9%
- TAC [7]: 10.9 mmol/L
- viability at 24 h, 100 µM [8]: 95.9%
- TAC [9]: 10.5 mmol/L
- Activity [10]: 0.27 mU/ml
- TAC [11]: 12.1 mmol/L
- TAC [12]: 11.2 mmol/L
- Activity [13]: 0.5 µmol/L
- TAC [14]: 13.5 mmol/L
- Activity [15]: 0.28 mU/ml
- viability at 24 h, 10 µM [16]: 98.1%
- Activity [17]: 0.28 mU/ml
- viability at 24 h, 25 µM [18]: 97.2%
- viability at 24 h, 50 µM [19]: 96.4%
- Activity [20]: 0.5 µmol/L
- viability at 24 h, 0.1 µM [21]: 98.6%
- Activity [22]: 0.29 mU/ml
- Activity [23]: 0.4 µmol/L
- Activity [24]: 0.4 µmol/L

SMILES: CO[C@@]12[C@H](COC(N)=O)C3=C(C(=O)C(C)=C(N)C3=O)N1C[C@@H]1N[C@@H]12 [MITOMYCIN]
- Activity [15]: 2.23 mU/ml
- viability at 24 h, 10 µM [16]: 46.1%

- Ki [25]: 6.1 nM
- Ratio Ki [26]: 204
- Ki [27]: 1240 nM
SMILES: O=C(CCCC[C@@H]1CCSS1)N1CCN(Cc2ccccc2)CC1
- Activity [1]: 0.5 µmol/L
- TAC [2]: 10.2 mmol/L
- Activity [3]: 0.3 mU/ml
- Activity [4]: 0.4 µmol/L
- Activity [5]: 0.32 mU/ml
- viability at 24 h, 1 µM [6]: 98.7%
- TAC [7]: 10.8 mmol/L
- viability at 24 h, 100 µM [8]: 95.8%
- TAC [9]: 10.5 mmol/L
- Activity [10]: 0.3 mU/ml
- TAC [11]: 12.8 mmol/L
- TAC [12]: 13 mmol/L
- Activity [13]: 0.4 µmol/L
- TAC [14]: 11.2 mmol/L
- Activity [15]: 0.32 mU/ml
- viability at 24 h, 10 µM [16]: 96.5%
- Activity [17]: 0.32 mU/ml
- viability at 24 h, 25 µM [18]: 96.6%
- viability at 24 h, 50 µM [19]: 95.7%
- Activity [20]: 0.5 µmol/L
- viability at 24 h, 0.1 µM [21]: 98.5%
- Activity [22]: 0.3 mU/ml
- Activity [23]: 0.4 µmol/L
- Activity [24]: 0.5 µmol/L

- Ki [25]: 17.7 nM
- Ratio Ki [26]: 106
- Ki [27]: 1870 nM
SMILES: O=C(CCCC[C@@H]1CCSS1)OC1CCN(Cc2ccccc2)CC1
- Activity [1]: 0.5 µmol/L
- TAC [2]: 10.9 mmol/L
- Activity [3]: 0.3 mU/ml
- Activity [4]: 0.4 µmol/L
- Activity [5]: 0.32 mU/ml
- viability at 24 h, 1 µM [6]: 98.7%
- TAC [7]: 10.9 mmol/L
- Activity [28]: inactive
- viability at 24 h, 100 µM [8]: 96.2%
- TAC [9]: 10.7 mmol/L
- Activity [10]: 0.32 mU/ml
- TAC [11]: 10.9 mmol/L
- TAC [12]: 11.3 mmol/L
- Activity [13]: 0.5 µmol/L
- TAC [14]: 11 mmol/L
- Activity [15]: 0.3 mU/ml
- viability at 24 h, 10 µM [16]: 96.4%
- Activity [17]: 0.28 mU/ml
- viability at 24 h, 25 µM [18]: 96.6%
- viability at 24 h, 50 µM [19]: 97.4%
- Activity [20]: 0.4 µmol/L
- viability at 24 h, 0.1 µM [21]: 100%
- Activity [22]: 0.34 mU/ml
- Activity [29]: Active
- Activity [23]: 0.5 µmol/L
- Activity [24]: 0.4 µmol/L

SMILES: O=C1O[C@H]([C@@H](O)CO)C(O)=C1O [ASCORBIC ACID]
- TAC [7]: 26.9 mmol/L
